Reference: ChEMBL document CHEMBL3414472, “Synthesis, SAR, and series evolution of novel oxadiazole-containing 5-lipoxygenase activating protein inhibitors: discovery of 2-[4-(3-{(r)-1-[4-(2-amino-pyrimidin-5-yl)-phenyl]-1-cyclopropyl-ethyl}-[1,2,4]oxadiazol-5-yl)-pyrazol-1-yl]-N,N-dimethyl-acetamide (BI 665915)” (J Med Chem, 2015)
In brackets after ≈: the same amount, converted by molar mass.

Columns and labels:
[1] = tested on: Mus musculus; assay: In vivo inhibition of FLAP in po dosed C57BL/6 mouse assessed as reduction of LTB4 production in calcimycin-stimulated whole blood after 2 hrs by ELISA; format: functional, organism-based
[2] = Aqueous equilibrium solubility of the compound in crystalline form in citric acid/disodium phosphate buffer at pH 6.8 after 24 hrs of rotation by HPLC analysis; format: physicochemical
How it was run: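 Saturated solution of crystalline material in citric acid/disodium phosphate buffer pH 6.8 rotated 24 h; after centrifugation and filtration, dissolved concentration measured by HPLC.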

[3] = Oral bioavailability in cynomolgus monkey at 10 mg/kg; format: ADME, organism-based, Macaca fascicularis; conditions: in vivo
How it was run: (§1)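 iv 1 mg/kg in 70 % PEG; po 10 mg/kg as suspension in 0.5 % methyl cellulose/0.015 % Tween. Blood sampled at 11 timepoints (0, 5, 15, 30 min, 1, 2, 4, 6, 8, 12, 24 h) per dose; mean of n = 3. Clearance expressed as percent of hepatic blood flow.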

[4] = molecular target: Cytochrome P450 3A4 (Homo sapiens, UniProt P08684); assay: Inhibition of CYP3A4 in human liver microsomes using midazolam as substrate preincubated for 10 mins followed by NADPH addition measured after 6 mins; format: ADME
How it was run: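 Human liver microsomes (0.05 mg/mL protein) with cocktail substrates: 4 µM diclofenac (2C9), 3 µM dextromethorphan (2D6), 2.5 µM midazolam (3A4). Compound in 0.1 M potassium phosphate pH 7.4 preincubated 10 min at 37 °C; NADPH added, reaction 6 min at 37 °C.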

[5] = tested on: Canis familiaris; assay: Clearance in dog at 1 mg/kg, iv and 10 mg/kg, po relative to hepatic blood flow; format: ADME, organism-based, Canis lupus familiaris, Liver; conditions: in vivo; how it was run: as §1
[6] = molecular target: T1, Leukotriene A-4 hydrolase (Homo sapiens) (UniProt P09960); assay: Inhibition of LTA4 hydrolase (unknown origin) at 10 uM relative to control
T1 sequence (whole entry): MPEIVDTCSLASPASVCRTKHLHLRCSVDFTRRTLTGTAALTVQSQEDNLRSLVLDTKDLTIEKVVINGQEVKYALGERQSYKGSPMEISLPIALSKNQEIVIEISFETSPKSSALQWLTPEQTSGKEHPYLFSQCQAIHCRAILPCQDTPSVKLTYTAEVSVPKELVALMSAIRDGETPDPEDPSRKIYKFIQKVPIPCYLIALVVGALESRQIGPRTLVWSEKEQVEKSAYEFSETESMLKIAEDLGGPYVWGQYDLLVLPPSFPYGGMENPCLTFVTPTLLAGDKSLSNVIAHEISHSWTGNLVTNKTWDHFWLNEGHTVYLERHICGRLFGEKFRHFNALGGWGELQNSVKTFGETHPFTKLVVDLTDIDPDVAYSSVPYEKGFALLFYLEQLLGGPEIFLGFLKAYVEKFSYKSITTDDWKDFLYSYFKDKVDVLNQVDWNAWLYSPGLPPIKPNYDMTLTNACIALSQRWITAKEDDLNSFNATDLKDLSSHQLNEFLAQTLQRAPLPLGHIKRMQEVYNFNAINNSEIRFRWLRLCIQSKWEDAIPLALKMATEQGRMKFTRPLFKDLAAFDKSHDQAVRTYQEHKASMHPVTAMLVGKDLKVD

[7] = Mean residence time in cynomolgus monkey at 1 mg/kg, iv; format: ADME, organism-based, Macaca fascicularis; design: dose 1 mg/kg, route intravenous; conditions: in vivo; how it was run: as §1
[8] = Plasma concentration in C57BL/6 mouse at 1 mg/kg, po after 2 hrs; format: ADME, organism-based; design: dose 1 mg/kg, route oral
[9] = molecular target: T2, Cytosolic phospholipase A2 (Homo sapiens) (UniProt P47712); assay: Inhibition of phospholipase A2 (unknown origin) at 10 uM relative to control
T2 sequence (whole entry): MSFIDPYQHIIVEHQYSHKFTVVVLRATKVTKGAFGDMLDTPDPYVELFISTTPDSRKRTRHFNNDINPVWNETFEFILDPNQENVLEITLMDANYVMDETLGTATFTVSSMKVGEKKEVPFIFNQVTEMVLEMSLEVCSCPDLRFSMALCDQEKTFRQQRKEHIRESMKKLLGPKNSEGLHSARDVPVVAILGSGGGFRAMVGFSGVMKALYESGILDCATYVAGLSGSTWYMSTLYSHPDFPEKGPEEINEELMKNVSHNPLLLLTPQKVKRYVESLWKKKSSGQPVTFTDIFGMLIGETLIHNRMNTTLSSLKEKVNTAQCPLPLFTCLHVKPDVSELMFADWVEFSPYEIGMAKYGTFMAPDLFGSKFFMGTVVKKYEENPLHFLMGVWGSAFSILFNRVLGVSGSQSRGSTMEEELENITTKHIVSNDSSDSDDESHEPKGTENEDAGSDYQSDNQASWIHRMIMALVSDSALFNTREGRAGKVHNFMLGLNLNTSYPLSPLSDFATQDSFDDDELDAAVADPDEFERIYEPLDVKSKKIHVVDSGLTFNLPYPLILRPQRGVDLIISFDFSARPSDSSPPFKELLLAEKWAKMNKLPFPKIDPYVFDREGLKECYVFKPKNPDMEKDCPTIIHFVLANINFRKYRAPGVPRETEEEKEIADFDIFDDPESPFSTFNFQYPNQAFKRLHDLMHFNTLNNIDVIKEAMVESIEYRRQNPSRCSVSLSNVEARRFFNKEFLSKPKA

[10] = molecular target: CYP3A4 (Homo sapiens, UniProt P08684); assay: Induction of CYP3A4 in human hepatocytes using midazolam as substrate assessed as formation of 1'-hydroxymidazolam up to 30 uM preincubated for 48 hrs followed by substrate addition measured up to 120 mins relative to control; format: ADME, cell-based, Hepatocyte; conditions: probe midazolam, read-out: FC
How it was run: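 Freshly plated, sandwich-cultured, single-donor human hepatocytes were exposed to compound or rifampicin (25 µM) for 48 h, with medium and dosing agent renewed every 24 h. The linear slope of 1'-hydroxymidazolam formation over time (to 120 min) was determined. Fold induction is the compound slope divided by the solvent control slope.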

CYP3A4, sequence (P08684 whole entry): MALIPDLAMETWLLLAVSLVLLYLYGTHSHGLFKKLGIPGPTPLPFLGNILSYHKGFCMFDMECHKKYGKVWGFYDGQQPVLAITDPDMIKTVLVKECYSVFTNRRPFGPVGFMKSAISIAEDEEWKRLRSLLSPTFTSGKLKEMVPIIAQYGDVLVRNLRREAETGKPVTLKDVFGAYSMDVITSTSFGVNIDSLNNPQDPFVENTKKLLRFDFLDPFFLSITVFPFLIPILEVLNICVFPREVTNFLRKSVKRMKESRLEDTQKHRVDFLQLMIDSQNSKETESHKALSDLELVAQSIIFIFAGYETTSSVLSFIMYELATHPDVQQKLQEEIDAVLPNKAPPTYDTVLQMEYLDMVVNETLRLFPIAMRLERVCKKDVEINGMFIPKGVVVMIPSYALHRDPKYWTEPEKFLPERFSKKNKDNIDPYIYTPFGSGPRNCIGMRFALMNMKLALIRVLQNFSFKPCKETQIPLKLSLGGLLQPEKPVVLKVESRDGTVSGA
Cytochrome P450 3A4, sequence (P08684 whole entry): as above

For `CN(C)C(=O)Cn1cc(-c2nc([C@@](C)(c3ccc(-c4cnc(N)nc4)cc3)C3CC3)no2)cn1` [BI 665915], the inhibition [1] was “Dose-dependent effect”, the solubility thermodynamic at 24 h [2] was 48 µg/mL (≈ 105 µM) and the bioavailability [3] was 45%. It also gave an IC50 [4] of over 30 µM, a CL [5] of 2.8% and an inhibition [6] of under 50%. The MRT [7] was 4.8 h, the concentration at 2 h [8] was 1700 nM and the inhibition [9] was under 50%. For the same compound, the fold induction at 2 h [10] was 2.
